Assay results taken from ChEMBL document CHEMBL2390871, “Exploring the anticancer potential of pyrazolo[1,2-a]benzo[1,2,3,4]tetrazin-3-one derivatives: the effect on apoptosis induction, cell cycle and proliferation” (Eur J Med Chem, 2013).
Activity calls are given as the source filed them. The rule behind the calls is not given here.

Key:
[1] = test system: HeLa; assay: Cell cycle arrest in human HeLa cells assessed as accumulation at S phase at 50 uM after 72 hrs by propidium iodide staining-based FACS analysis; type: functional
Outline: (§1)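 HeLa cells (1 × 10⁶) exposed 72 h to 5, 10, 25 or 50 µM of each compound. Cells were washed, trypsinized, fixed in chilled 70% ethanol on ice for more than 2 h, and stained with propidium iodide for 15 min at 37 °C in the dark. Cell-cycle phase distribution was read by flow cytometry against untreated control cells.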

[2] = test system: HeLa; assay: Cell cycle arrest in human HeLa cells assessed as accumulation at sub-G0/G1 phase at 50 uM after 72 hrs by propidium iodide staining-based FACS analysis; type: functional; outline: as §1
[3] = test system: HeLa; assay: Induction of mitochondrial membrane depolarization in human HeLa cells after overnight incubation by FACS analysis; type: functional, cell-based
Outline: (§2)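 HeLa cells (175,000/well) were incubated overnight with serial drug concentrations. They were washed with PBS, incubated 30 min at 37 °C in Krebs Ringer buffered saline, detached, and collected in buffer with 1% FCS. At least 2 × 10⁴ cells were analysed by flow cytometry, with the TMRM signal read on FL2. Depolarization was gated on cells treated overnight with staurosporine as positive control, and the untreated-cell signal was subtracted. Triplicates, replicated twice.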

[4] = test system: T47D; assay: Cytotoxicity against human T47D cells assessed as growth at 10 uM after 48 hrs by sulforhodamine B assay; type: functional; conditions: read-out: Activity
Outline: (§3)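 NCI-60 one-dose screen at 10 µM. Cells in RPMI 1640 with 5% FBS and 2 mM L-glutamine were plated at 5000–40,000/well and preincubated 24 h. Drug was then applied for 48 h at 37 °C, 5% CO₂. Adherent cells were fixed with cold TCA (10% final) and stained with SRB. Growth % is relative to the no-drug control and the time-zero cell number; negative values indicate lethality.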

[5] = test system: PC-3; assay: Cytotoxicity against human PC3 cells assessed as growth at 10 uM after 48 hrs by sulforhodamine B assay; type: functional; conditions: PC-3, 48 h, read-out: Activity; outline: as §3
[6] = test system: UO-31; assay: Cytotoxicity against human UO31 cells assessed as growth at 10 uM after 48 hrs by sulforhodamine B assay; type: functional; conditions: UO-31, 48 h, read-out: Activity; outline: as §3
[7] = test system: SK-MEL-2; assay: Cytotoxicity against human SK-MEL-2 cells assessed as growth at 10 uM after 48 hrs by sulforhodamine B assay; type: functional; conditions: SK-MEL-2, 48 h, read-out: Activity; outline: as §3
[8] = test system: SNB-75; assay: Cytotoxicity against human SNB75 cells assessed as growth at 10 uM after 48 hrs by sulforhodamine B assay; type: functional; conditions: SNB-75, 48 h, read-out: Activity; outline: as §3
[9] = test system: SW-620; assay: Cytotoxicity against human SW620 cells assessed as growth at 10 uM after 48 hrs by sulforhodamine B assay; type: functional; conditions: SW-620, 48 h, read-out: Activity; outline: as §3
[10] = test system: COLO 205; assay: Cytotoxicity against human COLO205 cells assessed as growth at 10 uM after 48 hrs by sulforhodamine B assay; type: functional; conditions: COLO 205, 48 h, read-out: Activity; outline: as §3
[11] = test system: NCI-H522; assay: Cytotoxicity against human NCI-H522 cells assessed as growth at 10 uM after 48 hrs by sulforhodamine B assay; type: functional; conditions: NCI-H522, 48 h, read-out: Activity; outline: as §3
[12] = test system: HOP-92; assay: Cytotoxicity against human HOP92 cells assessed as growth at 10 uM after 48 hrs by sulforhodamine B assay; type: functional; conditions: HOP-92, 48 h, read-out: Activity; outline: as §3
[13] = test system: MOLT-4; assay: Cytotoxicity against human MOLT4 cells assessed as growth at 10 uM after 48 hrs by sulforhodamine B assay; type: functional; conditions: MOLT-4, 48 h, read-out: Activity; outline: as §3
[14] = Cytotoxicity against human LAN5 cells after overnight incubation by MTT assay; type: functional, cell-based; conditions: LA-N-5
Outline: (§4)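 MTT (5 mg/ml) was added for 3 h at 37 °C, formazan dissolved in DMSO, and absorbance read at 540 nm. Viability is relative to untreated cells (100%), fitted to a four-parameter Hill equation. IC50 is 50% formazan formation versus drug-free control. Triplicates, at least three independent experiments.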

[15] = test system: CCRF-CEM; assay: Cytotoxicity against human CCRF-CEM cells assessed as growth at 10 uM after 48 hrs by sulforhodamine B assay; type: functional; conditions: read-out: Activity; outline: as §3
[16] = Cytotoxicity against human 16HBE cells after overnight incubation by MTT assay; type: functional, cell-based; conditions: 16HBE14o-; outline: as §4
[17] = test system: MCF7; assay: Cytotoxicity against human MCF7 cells after overnight incubation by MTT assay; type: functional, cell-based; outline: as §4
[18] = test system: Caco-2; assay: Cytotoxicity against human Caco2 cells after overnight incubation by MTT assay; type: functional, cell-based; outline: as §4
[19] = test system: HeLa; assay: Cytotoxicity against human HeLa cells after overnight incubation by MTT assay; type: functional, cell-based; outline: as §4
[20] = test system: NCI-H292; assay: Cytotoxicity against human NCI-H292 cells after overnight incubation by MTT assay; type: functional, cell-based; outline: as §4
[21] = test system: HeLa; assay: Induction of mitochondrial membrane depolarization in human HeLa cells at < 10 uM after overnight incubation by FACS analysis; type: functional, cell-based; outline: as §2
[22] = test system: HeLa; assay: Induction of mitochondrial membrane depolarization in human HeLa cells at 3 to 4 uM after overnight incubation by FACS analysis; type: functional, cell-based; outline: as §2
[23] = test system: IGROV-1; assay: Cytotoxicity against human IGROV1 cells assessed as growth at 10 uM after 48 hrs by sulforhodamine B assay; type: functional; conditions: IGROV-1, 48 h, read-out: Activity; outline: as §3
[24] = test system: HeLa; assay: Cell cycle arrest in human HeLa cells assessed as accumulation at G1 phase at 5 to 50 uM after 72 hrs by propidium iodide staining-based FACS analysis; type: functional; outline: as §1
[25] = test system: HeLa; assay: Cell cycle arrest in human HeLa cells assessed as accumulation at sub-G0/G1 phase at 5 to 50 uM after 72 hrs by propidium iodide staining-based FACS analysis; type: functional; outline: as §1
[26] = test system: HeLa; assay: Induction of mitochondrial membrane depolarization in human HeLa cells at 1 uM after overnight incubation by FACS analysis; type: functional, cell-based; outline: as §2
[27] = test system: HeLa; assay: Induction of mitochondrial membrane depolarization in human HeLa cells at 3 to 8 uM after overnight incubation by FACS analysis; type: functional, cell-based; outline: as §2

Compound | growth at 10 µM [4] [%] | growth at 10 µM [5] [%] | growth at 10 µM [6] [%] | growth at 10 µM [7] [%] | growth at 10 µM [8] [%] | growth at 10 µM [9] [%] | growth at 10 µM [10] [%] | growth at 10 µM [11] [%] | growth at 10 µM [12] [%] | growth at 10 µM [13] [%] | IC50 [14] [µM] | growth at 10 µM [15] [%] | IC50 [16] [µM] | IC50 [17] [µM] | IC50 [18] [µM] | IC50 [19] [µM] | IC50 [20] [µM] | other results
Cc1cc(=O)n2nnc3cc(Cl)c(Cl)cc3n12 | 76 | 94 | 81 | 102 | 96 | 23 | -64 | 54 | 101 | 59 | 25.7 | 23 | 13.5 | 13.9 | 25.7 | 14.8 | 28.2 | Activity [1]: 19.4%; Activity [2]: 25.4%; EC50 [3]: 3 µM
Cc1cc(=O)n2nnc3cc(C#N)ccc3n12 | 91 | 101 | 105 | 99 | 96 | 110 | 104 | 97 | 103 | 95 | 28.2 | 100 | 46.7 | 35.9 | 37.1 | 27 | 43.6 | Activity [21]: Active
Cc1cc2nnn3c(=O)cc(C)n3c2cc1C | 97 | 100 | 84 | 96 | 89 | 94 | 66 | 97 | 93 | 82 | 95.5 | 19 | 38.9 | 46.7 | 46.8 | 13.2 | 23.4 | Activity [1]: 10%; Activity [2]: 18%; Activity [22]: Active; growth at 10 µM [23]: 91%
Cc1cc(=O)n2nnc3ccc(Cl)cc3n12 |  |  |  |  |  |  |  |  |  |  | 48.9 |  | 27.5 | 29.5 | 34.6 | 15.8 | 25.1 | 
Cc1cc(=O)n2nnc3cc(C(F)(F)F)ccc3n12 | 115 | 101 | 84 | 99 | 116 | 118 | 108 | 97 | 94 | 91 | 15.1 | 103 | 30.9 | > 100 | > 100 | > 100 | > 100 | Activity [24]: -12%; Activity [25]: 7.2%; Activity [26]: Active
Cc1cc(=O)n2nnc3cc(Cl)ccc3n12 |  |  |  |  |  |  |  |  |  |  | 31.6 |  | 17.7 | 20.5 | 24 | 14.8 | 23.4 | EC50 [3]: 5 µM
Cc1ccc2c(c1)nnn1c(=O)cc(C)n21 |  |  |  |  |  |  |  |  |  |  | 93.3 |  | 36.3 | 42.6 | 50.2 | 15.4 | 25.1 | Activity [27]: Active
